≈ marks a conversion by molar mass, not a printed value.
Experiments:
[1] = Cytotoxicity against human BC1 cells after 72 hrs by sulforhodamine B assay; format: functional; settings: BC1, 72 h, read-out: ED50 (the source's name)
Procedure, shortened: (§1)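 Cells went in triplicate into 4 concentrations (0.16–20 µg/ml) from DMSO stock, final DMSO 0.5% v/v, for 72 h at 37° in 5% CO2. Cells were fixed with cold 50% TCA and stained with 0.4% sulforhodamine B in 1% HOAc. Bound dye was dissolved in 10 mM Tris base and read at 515 nm. ED50 came from the averaged data as percent of DMSO controls. LNCaP and ZR-75-1 were kept in phenol red-free RPMI with hormone-free FBS plus 0.1 nM testosterone or estradiol, respectively.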

Col2 = assay: Cytotoxicity against human Col2 cells after 72 hrs by sulforhodamine B assay; settings: Col2, 72 h, read-out: ED50 (the source's name)
HT-1080 = assay: Cytotoxicity against human HT1080 cells after 48 hrs by sulforhodamine B assay; format: functional; settings: HT-1080, 48 h, read-out: ED50 (the source's name)
Procedure, shortened: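 HT-1080 was kept in MEME with 1% NAA and 10% heat-inactivated FBS. Cells were treated in triplicate at 4 concentrations (0.16–20 µg/ml), final DMSO 0.5%, for 48 h at 37° in 5% CO2. They were fixed with cold 50% TCA and stained with sulforhodamine B; OD was read at 515 nm. ED50 was taken against DMSO-only controls.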

ZR-75-1 = assay: Cytotoxicity against human ZR-75-1 cells after 72 hrs by sulforhodamine B assay; format: functional; settings: ZR-75-1, 72 h, read-out: ED50 (the source's name); procedure, shortened: as §1
KB = assay: Cytotoxicity against human KB cells after 72 hrs by sulforhodamine B assay; format: functional; settings: read-out: ED50 (the source's name); procedure, shortened: as §1
P388 = assay: Cytotoxicity against mouse P388 cells after 48 hrs by sulforhodamine B assay; format: functional; settings: P388, 48 h, read-out: ED50 (the source's name)
Procedure, shortened: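 Murine P-388 was kept in Fisher's medium with 10% heat-inactivated FBS. Cells were exposed in triplicate to 4 concentrations (0.16–20 µg/ml), final DMSO 0.5%, for 48 h at 37° in 5% CO2. They were fixed with cold 20% TCA, stained with 0.4% sulforhodamine B, and read at 515 nm. ED50 was taken relative to DMSO controls.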

Lu1 = assay: Cytotoxicity against human Lu1 cells after 72 hrs by sulforhodamine B assay; format: functional; settings: Lu1, 72 h, read-out: ED50 (the source's name); procedure, shortened: as §1
[2] = Cytotoxicity against human U373 cells after 96 hrs by sulforhodamine B assay; format: functional, U-373MG ATCC; settings: U373 MG, read-out: ED50 (the source's name)
Procedure, shortened: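 U373 cells were treated in triplicate at 4 concentrations (0.16–20 µg/ml), final DMSO 0.5%, for 96 h at 37° in 5% CO2. Cells were fixed with cold 50% TCA, stained with 0.4% sulforhodamine B in 1% HOAc, and the dye was solubilized in 10 mM Tris. OD was read at 515 nm and ED50 was taken from percent of DMSO control.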

MEL-2 (Homo sapiens) = assay: Cytotoxicity against human MEL-2 cells after 72 hrs by sulforhodamine B assay; settings: MEL-2, 72 h, read-out: ED50 (the source's name)
[3] = Cytotoxicity against human KBV1 cells after 72 hrs by sulforhodamine B assay in absence of vinblastine; format: functional; settings: KB-V1, 72 h, read-out: ED50 (the source's name)
A-431 = assay: Cytotoxicity against human A431 cells after 72 hrs by sulforhodamine B assay; format: functional; settings: A-431, 72 h, read-out: ED50 (the source's name); procedure, shortened: as §1
LNCaP = assay: Cytotoxicity against human LNCAP cells after 72 hrs by sulforhodamine B assay; format: functional; settings: read-out: ED50 (the source's name); procedure, shortened: as §1
[4] = Cytotoxicity against human KBV1 cells after 72 hrs by sulforhodamine B assay in presence of vinblastine; format: functional; settings: KB-V1, 72 h, read-out: ED50 (the source's name)

| SMILES | EC50 [1] | EC50 (Col2) | EC50 (HT-1080) | EC50 (ZR-75-1) | EC50 (KB) | EC50 (P388) | EC50 (Lu1) | EC50 [2] | EC50 (MEL-2 (Homo sapiens)) | EC50 [3] | EC50 (A-431) | EC50 (LNCaP) | EC50 [4] |
| --- | --- | --- | --- | --- | --- | --- | --- | --- | --- | --- | --- | --- | --- |
| CC1=C(O)C(=O)C=C2C1=CC=C1[C@@]2(C)CC[C@@]2(C)[C@@H]3C[C@@](C)(O)C(=O)C[C@]3(C)CC[C@]12C | 0.9 µg/mL (≈ 2.06 µM) | 5.8 µg/mL (≈ 13.3 µM) | 2.1 µg/mL (≈ 4.81 µM) | 1 µg/mL (≈ 2.29 µM) | 1.7 µg/mL (≈ 3.89 µM) | 2 µg/mL (≈ 4.58 µM) | 2.2 µg/mL (≈ 5.04 µM) | 0.8 µg/mL (≈ 1.83 µM) | 1.5 µg/mL (≈ 3.44 µM) | 3 µg/mL (≈ 6.87 µM) | 1.1 µg/mL (≈ 2.52 µM) | 1 µg/mL (≈ 2.29 µM) | 3.3 µg/mL |
| COC(=O)[C@]1(C)CC[C@]2(C)CC[C@]3(C)[C@H]4CC[C@]5(COC(C)=O)[C@@H](C)C(=O)CC[C@H]5[C@]4(C)CC[C@@]3(C)[C@@H]2C1 | > 20 µg/mL | > 20 µg/mL | 10 µg/mL (≈ 18.9 µM) | 6.2 µg/mL (≈ 11.7 µM) | 10.1 µg/mL (≈ 19.1 µM) | > 5 µg/mL | 11.9 µg/mL (≈ 22.5 µM) | > 20 µg/mL | > 20 µg/mL | 9.8 µg/mL (≈ 18.5 µM) | 5.2 µg/mL (≈ 9.83 µM) | 11.8 µg/mL (≈ 22.3 µM) | 12 µg/mL |
| CC1=C(O)C(=O)C=C2C1=CC=C1[C@@]2(C)CC[C@@]2(C)[C@@H]3C[C@](C)(C(=O)O)CC[C@]3(C)CC[C@]12C [CELASTROL] | 0.3 µg/mL (≈ 0.666 µM) | 2.3 µg/mL (≈ 5.1 µM) | 0.5 µg/mL (≈ 1.11 µM) | 0.4 µg/mL (≈ 0.888 µM) | 1.2 µg/mL (≈ 2.66 µM) | 3.5 µg/mL (≈ 7.77 µM) | 1.3 µg/mL (≈ 2.88 µM) | 0.4 µg/mL (≈ 0.888 µM) | 0.6 µg/mL (≈ 1.33 µM) | 2.4 µg/mL (≈ 5.33 µM) | 0.6 µg/mL (≈ 1.33 µM) | 0.3 µg/mL (≈ 0.666 µM) | 1.7 µg/mL |
| COC(=O)[C@]1(C)CC[C@]2(C)CC[C@]3(C)[C@H]4CC[C@@]56CO[C@@](O)(CC[C@H]5[C@]4(C)CC[C@@]3(C)[C@@H]2C1)[C@@H]6C [SALASPERMIC ACID METHYL ESTER] | > 20 µg/mL | > 20 µg/mL | > 20 µg/mL | > 20 µg/mL | > 20 µg/mL | > 5 µg/mL | > 20 µg/mL | > 20 µg/mL | > 20 µg/mL | > 20 µg/mL | > 20 µg/mL | > 20 µg/mL | > 20 µg/mL |
| C[C@@H]1[C@@]23CC[C@H]4[C@@](C)(CC[C@@]5(C)[C@@H]6C[C@](C)(C(=O)O)CC[C@]6(C)CC[C@]45C)[C@@H]2CC[C@@]1(O)OC3 [SALASPERMIC ACID] | > 20 µg/mL | > 20 µg/mL | > 20 µg/mL | > 20 µg/mL | > 20 µg/mL | > 5 µg/mL | > 20 µg/mL | > 20 µg/mL | > 20 µg/mL | > 20 µg/mL | > 20 µg/mL | > 20 µg/mL | > 20 µg/mL |
| CC1=C(O)C(=O)C=C2C1=CC=C1[C@@]2(C)CC[C@@]2(C)[C@@H]3C[C@@H](C)C(=O)C[C@]3(C)CC[C@]12C [TINGENONE] | 0.3 µg/mL (≈ 0.713 µM) | 0.2 µg/mL (≈ 0.476 µM) | 0.7 µg/mL (≈ 1.66 µM) | 0.2 µg/mL (≈ 0.476 µM) | 0.9 µg/mL (≈ 2.14 µM) | 0.1 µg/mL (≈ 0.238 µM) | 0.6 µg/mL (≈ 1.43 µM) | 0.6 µg/mL (≈ 1.43 µM) | 0.2 µg/mL (≈ 0.476 µM) | 0.4 µg/mL (≈ 0.951 µM) | 0.4 µg/mL (≈ 0.951 µM) | 0.7 µg/mL (≈ 1.66 µM) | 0.5 µg/mL |

Source: ChEMBL document CHEMBL1149023, “Quinone-methide triterpenes and salaspermic acid from Kokoona ochracea” (1994)
